{
  "source": "paper PMC6322912",
  "about": "(Biochemistry, 2018)",
  "key": {"SAMHD1 [1]": {"target": "T1, SAMHD1 (Homo sapiens, UniProt Q9Y3Z3)", "T1 sequence (Q9Y3Z3 whole entry)": "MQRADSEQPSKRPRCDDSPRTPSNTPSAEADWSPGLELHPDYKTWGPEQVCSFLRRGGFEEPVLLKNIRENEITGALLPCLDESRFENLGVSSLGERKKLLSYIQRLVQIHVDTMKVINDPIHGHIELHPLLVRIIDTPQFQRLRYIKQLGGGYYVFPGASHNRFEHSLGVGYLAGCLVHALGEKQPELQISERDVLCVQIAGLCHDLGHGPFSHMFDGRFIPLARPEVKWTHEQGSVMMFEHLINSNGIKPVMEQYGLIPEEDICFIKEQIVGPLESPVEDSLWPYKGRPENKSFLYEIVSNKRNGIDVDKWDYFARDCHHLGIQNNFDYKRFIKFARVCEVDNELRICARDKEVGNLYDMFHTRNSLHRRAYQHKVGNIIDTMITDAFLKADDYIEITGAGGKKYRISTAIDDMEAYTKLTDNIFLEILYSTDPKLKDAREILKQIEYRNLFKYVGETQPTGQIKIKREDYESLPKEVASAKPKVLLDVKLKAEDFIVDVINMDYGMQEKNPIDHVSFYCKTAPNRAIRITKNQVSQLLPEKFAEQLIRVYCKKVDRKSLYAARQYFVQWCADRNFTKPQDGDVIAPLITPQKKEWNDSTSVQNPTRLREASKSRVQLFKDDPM", "assay": "Dose–response SAMHD1 dNTPase assay", "type": "biochemical", "conditions": "for inhibition at 500 µM: read-out: SAMHD1 inhibition in dose–response dNTPase assays"}, "SAMHD1 [2]": {"target": "T1, SAMHD1", "assay": "b4NPP–SAMHD1 HTS", "type": "biochemical", "conditions": "increasing concentrations of dGTP; normalized to no dGTP", "outline": "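Recombinant SAMHD1 was expressed in E. coli BL21* as an MBP fusion, tag-cleaved, and purified by heparin and size-exclusion chromatography. Nucleotide was added, then 2 mM final b4NPP. A410 was read over 45 min; rates came from 0–20 min slopes, with no-enzyme baseline.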"}},
  "data": [
    {"compound": "CN1C[C@H](C(=O)N[C@]2(C)O[C@@]3(O)[C@@H]4CCCN4C(=O)[C@H](Cc4ccccc4)N3C2=O)C=C2c3cccc4[nH]cc(c34)C[C@H]21", "note": "[Ergotamine]", "values": [
      {"measurement": "IC50", "setting": "SAMHD1 [1]", "value": "< 250", "unit": "µM"}
    ]},
    {"compound": "Nc1nc2c(ncn2[C@H]2C[C@H](O)[C@@H](COP(=O)(O)OP(=O)(O)OP(=O)(O)O)O2)c(=O)[nH]1", "note": "[dGTP]", "values": [
      {"measurement": "Inhibition of SAMHD1-mediated b4NPP hydrolysis", "setting": "SAMHD1 [2]", "value": "completely inhibited"}
    ]},
    {"compound": "Nc1cc(-c2ccncc2)c[nH]c1=O", "note": "[Amrinone]", "values": [
      {"measurement": "IC50", "setting": "SAMHD1 [1]", "value": "< 250", "unit": "µM"}
    ]},
    {"compound": "CC(=O)CCCCn1c(=O)c2c(ncn2C)n(C)c1=O", "note": "[Pentoxifylline]", "values": [
      {"measurement": "inhibition at 500 µM", "setting": "SAMHD1 [1]", "value": "~25", "unit": "%"}
    ]},
    {"compound": "N[C@@H](Cc1cc(I)c(Oc2cc(I)c(O)c(I)c2)c(I)c1)C(=O)O", "note": "[L-Thyroxine]", "values": [
      {"measurement": "IC50", "setting": "SAMHD1 [1]", "value": "< 250", "unit": "µM"}
    ]},
    {"compound": "COC(=O)c1ccc(O)c2nc3c(C=O)c(O)cc(O)c3nc12", "note": "[Lomofungin]", "values": [
      {"measurement": "IC50", "setting": "SAMHD1 [1]", "value": "< 250", "unit": "µM"}
    ]},
    {"compound": "Nc1nc2c(ncn2[C@H]2C[C@H](O)[C@@H](COP(O)(=S)OP(=O)(O)OP(=O)(O)O)O2)c(=O)[nH]1", "note": "(stereo partly drawn) [dGTPαS, deoxyguanosine triphosphate α S]", "values": [
      {"measurement": "Inhibition of preactivated SAMHD1 dCTPase activity", "setting": "SAMHD1 [1]; 150 μM dCTP substrate, tetramer preformed with 10 μM GTP and 25 μM dATPαS", "value": "inhibition"}
    ]},
    {"compound": "CCCCCOC(=O)Nc1nc(=O)n([C@@H]2O[C@H](C)[C@@H](O)[C@H]2O)cc1F", "note": "[Capecitabine]", "values": [
      {"measurement": "inhibition at 500 µM", "setting": "SAMHD1 [1]", "value": "~25", "unit": "%"}
    ]},
    {"compound": "CC[C@H](c1ccc(O)cc1)[C@@H](CC)c1ccc(O)cc1", "note": "[Hexestrol]", "values": [
      {"measurement": "IC50", "setting": "SAMHD1 [1]", "value": "< 250", "unit": "µM"}
    ]},
    {"compound": "CC1=C(/C=C/C(C)=C/C=C/C(C)=C/C(=O)O)C(C)(C)CCC1", "note": "[retinoic acid]", "values": [
      {"measurement": "IC50", "setting": "SAMHD1 [1]", "value": "< 250", "unit": "µM"}
    ]},
    {"compound": "Nc1nc2c(ncn2CCC(CO)CO)c(=O)[nH]1", "note": "[Penciclovir]", "values": [
      {"measurement": "inhibition at 500 µM", "setting": "SAMHD1 [1]", "value": "~25", "unit": "%"}
    ]},
    {"compound": "CC(C)(O)c1ccccc1CC[C@@H](SCC1(CC(=O)O)CC1)c1cccc(/C=C/c2ccc3ccc(Cl)cc3n2)c1", "note": "[Montelukast]", "values": [
      {"measurement": "IC50", "setting": "SAMHD1 [1]", "value": "< 250", "unit": "µM"}
    ]},
    {"compound": "CC1=C(CC(=O)O)c2cc(F)ccc2/C1=C\\c1ccc([S+](C)[O-])cc1", "note": "(stereo not shown) [Sulindac]", "values": [
      {"measurement": "IC50", "setting": "SAMHD1 [1]", "value": "< 250", "unit": "µM"}
    ]}
  ]
}
